pIC50: −log10 of the molar value.
Assays:
[1] = biological target: Sodium-dependent dopamine transporter (Rattus norvegicus) (UniProt P23977); test: Inhibitory effect of [3H]cocaine binding when pre incubation was conducted under reduced lighting; design: concentration or dose not given beside the values
In short: (§1)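 Ligand (final 100 μM or as indicated, in DMSO or H2O) or vehicle preincubated 5 min with rat striatal membranes, either under reduced lighting or 4 in. from a UV source. […] Remaining binding expressed as percent of control.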

[2] = species: Rattus norvegicus; test: Tested for inhibition of [3H]-dopamine uptake into rat striatal synaptosomes; type: functional; conditions: Brain
[3] = biological target: Sodium-dependent dopamine transporter (Rattus norvegicus) (UniProt P23977); test: Inhibitory effect of [3H]cocaine binding when pre incubation was conducted under ultraviolet light; design: concentration or dose not given beside the values; in short: as §1
[4] = species: Rattus norvegicus; test: Tested for inhibition of [3H]dopamine uptake into rat striatal synaptosomes; type: functional; conditions: Brain
[5] = biological target: Sodium-dependent dopamine transporter (Rattus norvegicus, UniProt P23977); test: Tested for inhibition of [3H]cocaine binding to rat striatal P2 membranes; type: cell membranes, Membrane
In short: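 Fresh rat striatal P2 membranes in 10 mM Na2HPO4/0.25 M sucrose, pH 7.4, 200 μg protein. Filtration on PEI-soaked GF/B filters.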

Sequence of Sodium-dependent dopamine transporter (P23977 whole entry): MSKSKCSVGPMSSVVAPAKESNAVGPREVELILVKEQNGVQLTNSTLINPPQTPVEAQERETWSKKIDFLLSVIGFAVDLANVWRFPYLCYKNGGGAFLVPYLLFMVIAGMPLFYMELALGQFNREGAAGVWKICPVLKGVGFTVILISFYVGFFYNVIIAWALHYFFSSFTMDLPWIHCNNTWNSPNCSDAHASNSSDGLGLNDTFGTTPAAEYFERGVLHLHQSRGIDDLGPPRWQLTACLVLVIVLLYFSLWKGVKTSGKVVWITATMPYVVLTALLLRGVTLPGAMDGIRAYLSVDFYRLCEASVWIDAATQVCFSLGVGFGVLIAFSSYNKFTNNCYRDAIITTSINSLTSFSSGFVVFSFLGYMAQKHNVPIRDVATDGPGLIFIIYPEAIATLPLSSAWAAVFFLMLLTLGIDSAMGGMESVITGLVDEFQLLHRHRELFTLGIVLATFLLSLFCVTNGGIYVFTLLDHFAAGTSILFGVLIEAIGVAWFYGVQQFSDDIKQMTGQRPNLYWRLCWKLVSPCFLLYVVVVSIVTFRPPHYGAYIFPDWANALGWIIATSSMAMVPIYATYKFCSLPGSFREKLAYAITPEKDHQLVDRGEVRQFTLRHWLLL
Sequence of Sodium-dependent dopamine transporter (Rattus norvegicus) (P23977 whole entry): as above

SMILES	Control [1] [%]	pIC50 [2]	Control [3] [%]	pIC50 [4]	pIC50 [5]
COC(=O)[C@@H]1C2CC[C@@H](C[C@@H]1OC(=O)c1ccccc1)N2C (single isomer, unassigned) [COCAINE]	138	6.68	74.1		
COC(=O)C1C(OC(=O)Nc2cccc(N=C=S)c2)C[C@H]2CCC1N2C (some centres undefined)	33.4		29.1	5.31	6.02
COC(=O)C1C(OC(=O)Nc2cccc(N=[N+]=[N-])c2)C[C@H]2CCC1N2C (some centres undefined)	102	5.41	39.1		6.20
COC(=O)C1C(OC(=O)Nc2ccc(N=C=S)cc2)C[C@H]2CCC1N2C (some centres undefined)	12.3	6.31	18.5		6.59
COC(=O)C1C(OC(=O)Nc2ccc(N=[N+]=[N-])cc2)C[C@H]2CCC1N2C (some centres undefined)	86.3	5.93	32.5		6.00

Source: ChEMBL document CHEMBL1127580 (J Med Chem, 1994)
